Source: PubChem BioAssay (several laboratories)
ADAM10 inh: inhibitors of human ADAM10; 0.62% of 370,000 active; recombinant ADAM10, EDANS/DABCYL FRET peptide cleavage, 3 h; inhibition, % at 7 µM; AID 720582; O14672;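 active means inhibition above a per-campaign cutoff equal to the mean of compounds falling between control-based bounds plus 3 SD, cut at about 20% in these data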
JMJD2C inh: blocks human GASC-1 demethylase activity. inhibition, % at 2.35 µM. 0.069% of 330,000 active. GST-JMJD2C(1-420) H3K9me3 demethylation, DELFIA europium;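 active means more than half of a compound's replicate wells show inhibition beyond 50%, single wells judged on their own value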;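 further: signal counts dimethyl H3K9 product captured on neutravidin plate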
KLK7 zymogen act: proKLK7 (human) activation, primary screen; P49862; purified proKLK7, EDANS-DABCYL substrate fluorescence; 100% is mature enzyme control, 0% vehicle; activation, % at 7 µM; 0.9% of 370,000 active; AID 652039;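 active means activation above the mean of all tested compounds plus 3 SD, computed per campaign excluding outliers beyond control limits, cut at about 13% in these data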
Target sequence (P49862 whole entry, looked up): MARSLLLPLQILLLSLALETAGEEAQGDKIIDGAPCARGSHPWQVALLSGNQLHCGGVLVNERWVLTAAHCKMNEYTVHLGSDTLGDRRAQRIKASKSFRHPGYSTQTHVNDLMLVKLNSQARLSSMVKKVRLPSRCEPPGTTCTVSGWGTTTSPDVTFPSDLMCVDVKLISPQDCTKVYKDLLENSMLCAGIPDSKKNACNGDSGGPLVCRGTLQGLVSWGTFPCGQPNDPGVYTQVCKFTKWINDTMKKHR
ADAM17 inh: ADAM17 inhibition, QFRET primary screen | AID 720648 | recombinant ADAM17, EDANS/DABCYL FRET peptide cleavage | 0.83% of 370,000 active | inhibition, % at 6.95 µM;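 active means inhibition above the mean of compounds lying between control limits plus 3 SD, set per campaign, cut at about 8.5% in these data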
NR2E3 ag-1: NR2E3 (human) agonism; Q9Y5X4; GST-NR2E3/biotin-RetCOR TR-FRET, 1536-well; inhibition of corepressor binding, % at 4.78 µM; 0.12% of 320,000 active; AID 2300;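 active means percent inhibition above the cutoff of mean plus 3 SD of all tested compounds, set per screening campaign, cut at about 20% in these data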
Target sequence (Q9Y5X4 whole entry, looked up): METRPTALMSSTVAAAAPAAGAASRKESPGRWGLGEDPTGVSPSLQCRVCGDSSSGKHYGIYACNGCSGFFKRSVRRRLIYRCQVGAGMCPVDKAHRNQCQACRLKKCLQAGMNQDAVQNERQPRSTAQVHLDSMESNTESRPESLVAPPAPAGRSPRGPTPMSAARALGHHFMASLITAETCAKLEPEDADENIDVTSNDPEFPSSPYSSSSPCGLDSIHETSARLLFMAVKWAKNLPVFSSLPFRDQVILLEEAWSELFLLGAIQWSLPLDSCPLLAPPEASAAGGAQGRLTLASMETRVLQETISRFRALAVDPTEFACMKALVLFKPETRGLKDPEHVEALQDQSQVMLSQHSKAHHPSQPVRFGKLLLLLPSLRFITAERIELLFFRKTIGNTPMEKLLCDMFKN
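System: GST-NR2E3 and biotin-RetCOR proteins; probe or stimulus: 7 nM biotin-RetCOR; doses: compound at 4.8 µM, single dose; schedule: Compound–protein incubation for 5 h at 4 °C; detection: time-resolved FRET; read-out: percent inhibition; controls: biotin wells as high control, 0.6% DMSO wells as low control; format: 1536-well plates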
NR2E3 ag-2: activates human NR2E3 receptor. Q9Y5X4. CHO-S Gal4-NCOR/VP16-NR2E3 two-hybrid, luciferase. inhibition of corepressor binding, % at 3.98 µM. 0.35% of 360,000 active. AID 602229;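 active means inhibition above the mean of all tested compounds plus 3 SD, cut at about 70% in these data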;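 further: higher means lower luciferase signal from less NR2E3 corepressor binding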
ADAM10 confirm: confirmation of inhibitors of human ADAM10. shares compounds with ADAM10 inh. ADAM10 QFRET peptide cleavage, EDANS fluorescence. inhibition, % at 6.95 µM. 1% of 2,100 active;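 active means inhibition above about 20% chosen separately for each screening run, limit read from the data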
ADAM17 counter: ADAM17 inhibition, counter-screen for ADAM10 exosite hits; shares compounds with ADAM10 inh; 0.5% of 2,100 active; ADAM17 QFRET peptide cleavage, EDANS fluorescence; inhibition, % at 6.95 µM; AID 743214;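 active means mean triplicate inhibition above the solvent-only control wells' mean plus 3 SD, cut at about 12% in these data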
Each line names hits and unclear results; the compound was inactive in the other large screens (follow-up assays come after a bar, where shown). Rows were chosen to be rich in hits. Some 2.5% of all compounds tested hit in one or more screens of this group.

CCOC(=O)C1C(=O)C=C(C)C(C(=O)OCC)C1c1cccc([N+](=O)[O-])c1 (stereo not drawn)	ADAM10 inh 20 | ADAM10 confirm inactive | ADAM17 counter inactive
Cc1ccccc1OCCC(=O)OCC(=O)Nc1ccc(C)c(S(=O)(=O)N2CCCCC2)c1	none (no result: JMJD2C inh, NR2E3 ag-1)
COc1ccc(NC(=O)CN(C)C(=O)c2cn(-c3ccccc3)nc2-c2ccc(OC)cc2)cc1	ADAM10 inh 26 | ADAM10 confirm inactive | ADAM17 counter inactive
Oc1ccccc1C(Nc1nccs1)c1ccc2cccnc2c1O (stereo not drawn)	ADAM10 inh 20 | ADAM10 confirm inactive | ADAM17 counter inactive
O=C(Oc1cccc(NC(=O)c2ccco2)c1)c1cccc(S(=O)(=O)N2CCCCC2)c1	ADAM10 inh 20.7 | ADAM10 confirm inactive | ADAM17 counter inactive
CCCNC(=O)c1ccccc1SCc1c(C)noc1C	none
CCOC(=O)Nc1nc(-c2ccccc2)c(C(=O)c2ccc(Cl)cc2)s1	ADAM10 inh 21 | ADAM10 confirm inactive | ADAM17 counter inactive
COc1ccc(-c2nn(-c3ccccc3)cc2C(=O)Nc2cccc(S(=O)(=O)NC3=NCCC3)c2)cc1	ADAM10 inh 24 (no result: NR2E3 ag-1) | ADAM10 confirm inactive | ADAM17 counter inactive
CCOC(=O)C1=CCN(S(=O)(=O)c2ccccc2Br)C1c1ccc(Cl)c(Cl)c1 (stereo not drawn)	none (no result: JMJD2C inh, NR2E3 ag-1)
CCCc1cc(CN(C)C(=O)c2ccc(OC3CCN(C(C)=O)CC3)c(OC)c2)[nH]n1	none (no result: JMJD2C inh, NR2E3 ag-1)
COCCN(C(=O)c1csnn1)C(C(=O)NC1CCCC1)c1ccccc1F (stereo not drawn)	none
CCCCOc1ccc(C2(C)NC(=O)NC2=O)cc1 (stereo not drawn)	none
CSc1ccc(Cn2c(C)c(C(=O)NCc3ccc4c(c3)OCCO4)sc2=O)cc1	ADAM10 inh 20.4 (no result: JMJD2C inh, NR2E3 ag-1) | ADAM10 confirm inactive | ADAM17 counter inactive
CCCc1c(Cc2cccc(F)c2)ncn1CCc1ccccc1OC	ADAM10 inh 46 (no result: JMJD2C inh, NR2E3 ag-1, NR2E3 ag-2) | ADAM10 confirm inactive | ADAM17 counter inactive
CC(=O)c1cc2c(C)cc(=O)oc2cc1O	none
CCCCn1c(SCc2nc(N)nc(Nc3ccccc3C)n2)nc2ccccc2c1=O	ADAM10 inh 21 | ADAM10 confirm inactive | ADAM17 counter inactive
CC1(c2nnc(-c3cccc(Cl)c3)o2)CC(c2ccc(OC(F)(F)F)cc2)=NO1 (stereo not drawn)	none
CCCCCCCOc1ccc(C2(C)NC(=O)NC2=O)cc1 (stereo not drawn)	ADAM10 inh 21.0 | ADAM10 confirm inactive | ADAM17 counter inactive
CCOC(=O)[C@]12CCC=C1N(Cc1ccc(Cl)cc1Cl)C(=O)[C@H](CC(=O)NCc1ccc(OC)c(OC)c1)C2	ADAM10 inh 20 (no result: JMJD2C inh, NR2E3 ag-1) | ADAM10 confirm inactive | ADAM17 counter inactive
Cc1ccc(-c2cc(C(=O)NN=C/C=C/c3ccco3)[nH]n2)cc1C	ADAM10 inh 20.0 (no result: JMJD2C inh, NR2E3 ag-1, NR2E3 ag-2) | ADAM10 confirm inactive | ADAM17 counter inactive
Nc1ccc(O)c(-c2nc3ccccc3s2)c1	none
CCCCOc1cccc(C2C(C(=O)c3ccc(C)o3)=C(O)C(=O)N2Cc2ccco2)c1 (stereo not drawn)	none (no result: NR2E3 ag-1)
CCN(c1ccccc1)S(=O)(=O)c1ccc(Cl)c(NC(=O)COC(=O)c2ccc(O)cc2)c1	ADAM10 inh 20 | ADAM10 confirm inactive | ADAM17 counter inactive
O=C(N/N=C/c1cc(Br)ccc1OC(=O)c1ccc(Br)cc1)c1ccncc1	none
O=C1C=CC(c2ccccc2)(c2ccccc2)CC1	none (no result: JMJD2C inh, NR2E3 ag-1)
O=C(Nc1ccc(Cl)c(Cl)c1)c1ccc(Cn2cc(Cl)cn2)cc1	ADAM10 inh 29 (no result: NR2E3 ag-1) | ADAM10 confirm inactive | ADAM17 counter inactive
CSc1ccccc1NC(=O)c1cc2c(=O)n3ccccc3nc2s1	none
O=C(OCc1ccccc1)N1C=CCC[C@@H]1c1c(Cl)cccc1Br	none (no result: JMJD2C inh, NR2E3 ag-1)
CSc1ccc(S(=O)(=O)Nc2ccc3c4c(cccc24)CC3)cc1	ADAM10 inh 20 | ADAM10 confirm inactive | ADAM17 counter inactive
CCCCOc1ccc(S(=O)(=O)NNC(=O)c2cc3ccccc3o2)cc1	none
C[C@H](CO)N1C[C@H](C)[C@H](CN(C)Cc2ccccc2)Oc2c(NC(=O)Nc3ccc(F)cc3)cccc2C1=O	none (no result: NR2E3 ag-1)
CN(Cc1ccccc1)C(=O)OCc1cn(Cc2cc(F)cc(F)c2)nn1	none (no result: JMJD2C inh, NR2E3 ag-1, NR2E3 ag-2)
COc1ccc(CNC(=O)C(c2ccc(C)cc2)N(Cc2cccs2)C(=O)c2ccc3c(c2)OCCO3)cc1 (stereo not drawn)	ADAM10 inh 26.1 | ADAM10 confirm inactive | ADAM17 counter inactive
Clc1ccc(-c2nnc(SCc3cccc4ccccc34)n2-c2ccc(Cl)cc2)cc1	none (no result: JMJD2C inh, NR2E3 ag-1, NR2E3 ag-2)
Cc1cc(NC(=O)C(C)SCC(=O)Nc2nnc(CC(C)C)s2)no1 (stereo not drawn)	ADAM10 inh 82 | ADAM10 confirm inactive | ADAM17 counter inactive
CN(c1ccc(OCC(=O)OCC(=O)Nc2ccc(F)cc2)cc1)S(=O)(=O)c1ccc(Cl)cc1	ADAM10 inh 20 | ADAM10 confirm inactive | ADAM17 counter inactive
Nc1cc(S(=O)(=O)N2CCCCC2)ccc1N1CCOCC1	none
N#Cc1c(NC(=O)CSc2n[nH]c(N)n2)oc(-c2ccccc2)c1-c1ccccc1	ADAM10 inh 20 | ADAM10 confirm inactive | ADAM17 counter inactive
O=C(Nc1ccc(C(O)(C(F)(F)F)C(F)(F)F)cc1)c1ccc(Cl)cc1	ADAM10 inh 23 (no result: JMJD2C inh, KLK7 zymogen act, NR2E3 ag-1, NR2E3 ag-2) | ADAM10 confirm inactive | ADAM17 counter inactive
CCCCS(=O)(=O)N1CCCc2nc(CC)c(CC)cc21	none (no result: JMJD2C inh, NR2E3 ag-1, NR2E3 ag-2)
COc1ccc(-c2noc(-c3ccccc3C(=O)Nc3cccc(OC)c3)n2)cc1	ADAM10 inh 25 | ADAM10 confirm inactive | ADAM17 counter inactive
